# A selection: hits, their analogues and other compounds. The true share with any hit is near 3.1%.
# PolyA inh: polyadenylation inhibitors in yeast reporter cells, primary screen, luminescence, S. cerevisiae | 0.02% of 300,000 active | S. cerevisiae SKY197-pL101 polyadenylation reporter, beta-gal luminescence; efflux-impaired pdr1/pdr3 knockout yeast; score 100 = 6 SD above DMSO | activity score, % at 12 µM;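 active = lowest replicate activity score at least 50, where 100 means six control SD above control mean; inconclusive = lowest score under 50 but half or more replicates reach 50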;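 also: yeast exposed to compound for 9 h at 30 °C; higher score means more reporter readthrough which indicates perturbed polyadenylation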
# CSC inhib: cancer stem cell viability inhibitors, primary screen, luminescence | cancer stem cell-like cells viability | inhibition, % at 7.5 µM | 1.1% of 300,000 active; in the data active = inhibition above about 75%; inconclusive = no clear call, values can overlap the other calls; tested in HMLE shEcad cells
# Beta cell apopt: inhibitors of cytokine-induced beta cell apoptosis, primary screen, luminescence. protection from apoptosis, % (test concentration not listed). 0.8% of 300,000 active. INS-1E cytokine-induced death, ATP luminescence, 48 h; percent of positive-control rescue, neutral wells zero;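 active = Every replicate reaches about 75%, or at least half do and their mean reaches it too, limit read from the data; inconclusive = At least half of replicates reach the limit but their mean does not; inactive = Under half of replicates reach the limit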;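 also: higher means more ATP so stronger rescue from cytokine killing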
# HIF act: HIF pathway transcriptional activators, primary screen, cell-based, U2OS HRE-luciferase, luminescence; U2OS HRE-luciferase reporter; normalized: DMSO 0%, desferrioxamine 100%; activation, % at 7.5 µM (by protocol); 0.32% of 300,000 active;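 active = mean activation of at least 10% of the iron chelator positive control signal, with at least half of replicates also reaching 10%; inconclusive = mean and replicate majority disagree about reaching 10%; inactive = mean and most replicates under 10%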
# T cruzi repl: inhibitors of intracellular T. cruzi growth, primary screen, luminescence, NIH3T3 host cells; T. cruzi beta-gal in NIH3T3, 90 h; inhibition, % (test concentration not listed); 1.4% of 300,000 active; AID 1885, 2009;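 active = mean inhibition across valid replicates above about 55%, limit read from the data; inconclusive = mean below that limit but half or more replicates reach it; inactive = mean below it, under half of replicates reach it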;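 also: signal also drops with host cell toxicity which is not excluded here; higher percent means less beta-gal luminescence so fewer parasites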
#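 Assay system: NIH/3T3 host cells with β-galactosidase reporter T. cruzi; input: 5,000 host fibroblasts per well; compound: single 50 nL compound addition per well in DMSO; timing: ≥90 h infection period, 3 h prior cell attachment; measured by: GalScreen β-gal luminescence, detergent lysis, 60 min; evaluation: percent inhibition of parasite-derived β-gal signal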
# Calb FLC: C. albicans growth inhibition with fluconazole, primary screen, CaCi-2 strain, Alamar Blue fluorescence. C. albicans CaCi-2 (fluconazole-resistant clinical isolate) + fluconazole, 48 h. growth inhibition, % (concentration not given with the values). 0.57% of 300,000 active. AID 1979, 2009;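 active = growth inhibition above about 58% in most replicates, limit read from the data, passing the limit was not always enough; inconclusive = exactly half the replicates above a set limit; inactive = most replicates below a set limit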;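 also: all wells also contain fluconazole at 8 µg/ml as a sub-toxic cotreatment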
# A number is an active result; - = inactive; ? = inconclusive; . = no result shown.
SMILES,PolyA inh,CSC inhib,Beta cell apopt,HIF act,T cruzi repl,Calb FLC
CCCC(O)(c1ccc(Br)cc1)C(CN1CCOCC1)c1ccc(Cl)cc1 (stereo unspecified),-,93,-,-,-,-
O=c1[nH]c(=O)n(Cc2ccco2)c2c1C(C(F)(F)F)(C(F)(F)F)N=C(c1ccc(F)cc1)N2,-,-,102.2,-,-,-
CCCCCC(=O)NNC(=S)NC(=O)c1cccc([N+](=O)[O-])c1,-,-,-,62,-,85
CCN1CCN(Cc2ccc(NC(=O)c3cc(NC(=O)c4cc(C)on4)cc(OC)c3)cc2C(F)(F)F)CC1,-,-,-,-,-,-
O=C(CCN1CCOCC1)N/N=C/c1cc(Br)cc(Br)c1O,-,-,-,-,-,-
O=C(Nc1ccc(Nc2ccccc2)cc1)Nc1ccccc1Cl,-,100,-,-,-,-
CCCc1nc2ccccc2c(=O)n1/N=C/c1ccccc1O,-,-,96.8,13.3,-,.
CC(C)(C)c1ccc(-n2nc(C#N)c(Cl)cc2=O)cc1,-,.,.,-,65.8,86.5
C(=C\c1ccccc1)/CSc1nc2ncccc2[nH]1,-,-,-,-,-,-
O=C(CSc1nc(-c2ccco2)cc(C(F)(F)F)n1)Nc1ccccc1C(F)(F)F,-,75.0,-,-,-,-
COc1ccc(OCCOCCN2CCOCC2)cc1,-,-,-,-,-,-
Cc1ccc(-c2nc(C(Cl)Cl)c3ccccc3n2)cc1,-,132,94,-,-,-
Cc1ccn2c(Nc3ccccc3)c(-c3ccccn3)nc2c1,-,80.9,96.3,-,61.7,-
Fc1ccc(-n2cc(-c3ccccc3)[n+]3c2SCC3)cc1,-,-,-,-,-,-
O=C(CCl)N=c1sccn1Cc1ccc(Cl)cc1Cl,-,-,-,-,99,-
COc1ccc(CCN2C(=O)CC(NNc3ccc([N+](=O)[O-])cc3)C2=O)cc1OC (stereo unspecified),-,.,.,-,-,?
COc1ccc2c(c1)CC/C2=N\OC(=O)c1ccccc1OC,-,-,-,-,-,-
CCc1cccc(OCC2Cn3c(nc4c3c(=O)[nH]c(=O)n4C)O2)c1 (stereo unspecified),-,-,-,-,-,-
Cc1cccc(CS(=O)(=O)c2nnc([C@H](Cc3ccccc3)NC(=O)OC(C)(C)C)o2)c1,-,95,-,-,-,-
CC(=O)Nc1ccc(OCC(=O)N2CCC(Cc3ccccc3)CC2)cc1,-,-,-,-,-,-
Cc1ccc(SC2=C(Sc3ccc(C)cc3)C(=O)c3ccccc3C2=O)cc1,-,78,-,-,-,-
Cc1ccc(NC(=O)c2cc(-c3ccccc3)nn2-c2ccccc2)cc1,-,88,-,-,-,-
Cn1c(=O)c2ccccc2n(CC(=O)N2CCCc3ccccc32)c1=O,-,-,-,-,-,-
Cc1c(C(=O)N/N=C/c2cccnc2)nnn1-c1nonc1N,-,.,-,-,-,-
Cc1ccc(C(=O)/C=C/c2ccccc2[N+](=O)[O-])cc1,-,-,-,-,-,-
SMILES,PolyA inh,CSC inhib,Beta cell apopt,HIF act,T cruzi repl,Calb FLC
Cc1cc[n+](C(C)C(=O)c2ccc(-c3ccccc3)cc2)cc1 (stereo unspecified),.,-,99,-,73,-
NC(=S)N/N=C1/CCSc2ccc3ccccc3c21,-,-,-,-,-,-
COc1ccccc1CNS(=O)(=O)c1ccc(-n2cccn2)cc1,-,-,-,-,-,-
O=c1cc(CCl)nc2sc3ccccc3n12,-,-,-,-,61,-
CCN(CC)S(=O)(=O)c1ccc(C(=O)NCc2n[nH]c(=S)n2-c2ccc(Cl)c(Cl)c2)cc1,-,-,-,-,-,-
C#CCNC(=O)C1=C[C@@H](c2ccc3c(c2)OCO3)C[C@@H](OCc2ccc(CO)cc2)O1,-,-,-,-,-,-
Cn1c(=O)c2ncn(CC(=O)Nc3ccc(N4CCOCC4)cc3)c2n(C)c1=O,-,-,-,-,-,-
COc1cc(CNc2ccc(S(N)(=O)=O)cc2)ccc1OCC(=O)NC1CCCCC1,-,-,-,-,-,-
COCCCn1nnnc1SCC(=O)Nc1nc2ccccc2s1,-,.,-,-,-,-
COc1ccc(-c2nc(CN3CCCC(C(=O)NC4CCCC4)C3)c(C)o2)cc1 (stereo unspecified),-,-,-,-,-,-
O=C1NC(=O)/C(=C/c2ccc(-c3cc(C(=O)O)ccc3Cl)o2)S1,-,-,-,-,-,-
O=C(C[C@H]1C/C=C\CCC(=O)O[C@@H](c2ccccc2)CNC1=O)NCCO,.,.,-,.,.,.
CN1c2ccccc2C(C)(C)C12CC(c1cccc(S(=O)(=O)N3CCCC3)c1)=NO2 (stereo unspecified),-,-,-,-,-,?
CCOC(=O)c1c(C)oc2c1c(C(c1cccnc1)N1CCOCC1)c(O)c1ccccc12 (stereo unspecified),-,83,-,-,-,-
CCc1cc(C(=O)NC2CCCc3c2cnn3-c2cccc(C)c2C)n(C)n1 (stereo unspecified),-,-,98.6,-,-,90.8
Cc1nnc(SCC(=O)NC(=O)Nc2ccc3c(c2)OCCO3)n1N,-,-,-,-,-,-
CCOC(=O)C1=C(C)NC(C)=C(C(=O)OC)C1c1cccc([N+](=O)[O-])c1 (stereo unspecified),-,-,-,-,-,.
NC1=NC[C@H](Cc2ccccc2)N1CCCCC1CCCCC1,-,-,112.1,-,-,104.9
COc1cccc(NC(=O)C/C(C)=N/NC(=O)c2ccccc2Cl)c1,-,-,-,-,-,-
Cc1ccc(CN2CCN(Cc3nc4c(s3)CCCC4)CC2CCO)cc1 (stereo unspecified),-,-,-,-,55.6,-
COc1ccc(-c2sc3cc4c(cc3c2-c2ccc(OCCN3CCOCC3)cc2)OCO4)cc1,.,124.9,-,.,.,.
Cc1cc[n+](CCC(=O)O)c2ccccc12,-,.,-,-,-,-
CC(=O)N1N=C2c3ccccc3CCC2C1c1ccc(F)cc1 (stereo unspecified),-,-,-,-,-,-
c1ccc(CN2CCC(Nc3nc(-c4cccs4)nc4ccccc34)CC2)cc1,-,109.2,-,-,-,-
O=S(=O)(NCCN1CCOCC1)c1ccc(Cl)s1,-,-,-,-,-,90
O=C(CSc1nnc(-c2c[nH]c3ccccc23)o1)N(Cc1ccccc1)c1ccc(F)cc1,-,-,-,-,54.6,-
Cc1cccc(C(=O)O/N=C/c2c(N3CCOCC3)n(C)c3ccccc23)c1,-,-,97,-,73,83
Cc1c(C#N)c(NC(=O)C(C)C)n(Cc2ccccc2)c1C,-,-,-,-,-,-

# Source: PubChem BioAssay
